In one experiment the test system is WHIM12 tumors. As to the kind of experiment: WHIM12 PDX tumor growth. It counts as in vivo, mouse. The following applies: WHIM12 (ACSS2 low), 100 mpk daily PO. A digest of the protocol: (§1)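 Female NSG mice, 5–6 weeks old, received subcutaneous PBS:Matrigel grafts: BT474 at 1×10^6 (with a 60-day 17β-estradiol pellet at the neck), MDA-MB-468 at 5×10^6, or WHIM12 PDX cells at 2×10^6. Once tumors established, mice were randomized to daily IP or oral gavage. Arms: vehicle (10% DMSO, 20% solutol, 70% water with 0.5% Tween20) or 100 mg/kg test compound. Calipers thrice weekly; volume (L × W²)/2.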

Another experiment has as its system BT474 tumors. As to the kind of experiment: BT474 tumor xenograft growth. The following applies: BT474, 100 mpk daily IP. The experiment is classed as in vivo, mouse. A digest of the protocol: as §1

Take `CCn1c(C(O)(c2ccccc2)c2ccccc2)nc2ccc(C(=O)NC[C@@H](C)O)cc21` [VY-3-135, (R)-1-ethyl-2-(hydroxydiphenylmethyl)-N-(2-hydroxypropyl)-1H-benzo[d]imidazole-6-carboxamide]: the tumor growth entry with WHIM12 tumors was “mostly ineffective”; with BT474 tumors (two weeks of treatment) it was “completely abrogated tumor growth”. Also, the “tumor regression by the end of the regimen” value in the experiment with BT474 tumors (n = 5 mice per group) is on record as “two of the tumors in VY-3-135 treated group were not palpable by the end of the regimen, with one tumor fully regressing”.

Values taken from paper PMC8026699 (Cancer research, 2021).
